Results as given in ChEMBL document CHEMBL5705905, “Pharmacological targeting of kinases MST1 and MST2 augments tissue repair and regeneration” (Sci Transl Med, 2016).
The source made the active and inactive calls. No cut-off for these calls is given here.

What was measured:
Mus musculus [1] = assay: In vivo inhibition of MST1/2 in mouse assessed as block in MOB1 phosphorylation level at 1 mg/kg, ip administration by immunoblot analysis; assay type: functional, organism-based
Procedure, shortened: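 Wild-type mice received escalating intraperitoneal doses, and livers were collected 3 h later. Liver lysates were immunoblotted for p-MOB1 and quantified relative to controls. Means ± SD, n = 3, Student's t test.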

[2] = target: Vascular endothelial growth factor receptor 3 (Homo sapiens) (UniProt P35916); assay: Inhibition of FLT4 (unknown origin) assessed as remaining activity at 1 uM by Kinome scan method relative to control
[3] = target: Membrane-associated tyrosine- and threonine-specific cdc2-inhibitory kinase (Homo sapiens) (UniProt Q99640); assay: Inhibition of PKMYT1 (unknown origin) assessed as remaining activity at 1 uM by Kinome scan method relative to control
[4] = target: Cyclin-dependent kinase 18 (Homo sapiens) (UniProt Q07002); assay: Inhibition of PCTK3 (unknown origin) assessed as remaining activity at 1 uM by Kinome scan method relative to control
HepG2 = assay: Induction of apoptosis in human HepG2 cells assessed as early apoptosis cells at 3 uM by annexinV staining (Rvb =4.16 %); assay type: functional
[5] = target: Phosphatidylinositol 5-phosphate 4-kinase type-2 gamma (Homo sapiens, UniProt Q8TBX8); assay: Binding affinity to PIP5K2C (unknown origin) assessed as dissociation constant
[6] = target: Serine/threonine-protein kinase TAO1 (Homo sapiens) (UniProt Q7L7X3); assay: Inhibition of TAOK1 (unknown origin) assessed as remaining activity at 1 uM by Kinome scan method relative to control
[7] = target: Phosphatidylinositol 4,5-bisphosphate 3-kinase catalytic subunit gamma isoform (Homo sapiens, UniProt P48736); assay: Inhibition of PIK3CG (unknown origin) assessed as remaining activity at 1 uM by Kinome scan method relative to control
[8] = target: Serine/threonine-protein kinase N2 (Homo sapiens) (UniProt Q16513); assay: Inhibition of PKN2 (unknown origin) assessed as remaining activity at 1 uM by Kinome scan method relative to control
Mus musculus [9] = assay: Anti-colitis activity against DSS-induced mouse assessed as high BrdU incorporation at 1 mg/kg, ip administrated daily for 8 days by IHC staining; assay type: functional, organism-based; conditions: Colon, time 8.0 day
Procedure, shortened: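 Wild-type mice received oral DSS for 7 days with vehicle or 1 mg/kg daily. Colon sections were stained by IHC for YAP, BrdU and Ki67, and positive cells were quantified per animal. Means ± SD, n = 10, Student's t test.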

[10] = target: Non-receptor tyrosine-protein kinase TYK2 (Homo sapiens, UniProt P29597); assay: Inhibition of TYK2 JH2 domain (unknown origin) assessed as remaining activity at 1 uM by Kinome scan method relative to control
[11] = target: Cyclin-dependent kinase 4 (Homo sapiens) (UniProt P11802); assay: Inhibition of CDK4 (unknown origin) assessed as remaining activity at 1 uM by Kinome scan method relative to control
Procedure, shortened: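 Active-site-dependent competition-binding profiling (KINOMEscan) at 1 μM against a 468-kinase panel; compound supplied from a 10 mM DMSO stock. Read-out is ctrl% = (test signal − positive control signal)/(negative control signal − positive control signal) × 100. DMSO is the negative control (100%) and a control compound the positive control (0%). Lower ctrl% means tighter binding.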

[12] = Half life in male Sprague-Dawley rat at 10 mg/kg, po measured for 24 hrs by LC-MS/MS analysis; assay type: ADME, organism-based; conditions: in vivo
Procedure, shortened: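 Sprague-Dawley rats, single intravenous or oral dose. Parameters (half-life, AUC, bioavailability) reported in a supplementary table.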

[13] = target: Serine/threonine-protein kinase Nek1 (Homo sapiens) (UniProt Q96PY6); assay: Inhibition of NEK1 (unknown origin) assessed as remaining activity at 1 uM by Kinome scan method relative to control
[14] = target: Fibroblast growth factor receptor 2 (Homo sapiens) (UniProt P21802); assay: Inhibition of FGFR2 (unknown origin) assessed as remaining activity at 1 uM by Kinome scan method relative to control
[15] = target: Tyrosine-protein kinase Fgr (Homo sapiens) (UniProt P09769); assay: Inhibition of FGR (unknown origin) assessed as remaining activity at 1 uM by Kinome scan method relative to control
[16] = tested on: Phosphatidylinositol 4,5-bisphosphate 3-kinase catalytic subunit alpha isoform (Homo sapiens), P42336 [E545K]; assay: Inhibition of PIK3CA E545K mutant (unknown origin) assessed as remaining activity at 1 uM by Kinome scan method relative to control
[17] = target: Dual specificity mitogen-activated protein kinase kinase 6 (Homo sapiens) (UniProt P52564); assay: Inhibition of MEK6 (unknown origin) assessed as remaining activity at 1 uM by Kinome scan method relative to control
[18] = target: T1, Serine/threonine-protein kinase 3 (Homo sapiens, UniProt Q13188); assay: Inhibition of recombinant His-tagged full-length MST2 (unknown origin) expressing in Escherichia coli assessed as MOB1a phosphorylation level incubated for 30 min in the presence of 100 uM ATP by immunoblot analysis
T1 sequence (Q13188 whole entry): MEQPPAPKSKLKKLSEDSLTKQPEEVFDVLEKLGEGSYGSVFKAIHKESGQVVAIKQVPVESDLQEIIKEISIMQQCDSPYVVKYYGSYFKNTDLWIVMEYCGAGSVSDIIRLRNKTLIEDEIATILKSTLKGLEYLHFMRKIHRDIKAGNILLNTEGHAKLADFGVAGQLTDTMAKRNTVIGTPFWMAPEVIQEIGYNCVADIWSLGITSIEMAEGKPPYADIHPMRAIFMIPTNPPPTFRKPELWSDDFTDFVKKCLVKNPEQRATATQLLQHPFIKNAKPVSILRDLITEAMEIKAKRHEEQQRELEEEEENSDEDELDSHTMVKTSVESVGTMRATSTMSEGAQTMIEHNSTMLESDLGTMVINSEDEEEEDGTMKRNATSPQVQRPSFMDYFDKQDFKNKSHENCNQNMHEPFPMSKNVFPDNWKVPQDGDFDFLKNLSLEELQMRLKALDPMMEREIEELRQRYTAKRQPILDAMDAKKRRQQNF

[19] = target: Proto-oncogene tyrosine-protein kinase Src (Homo sapiens) (UniProt P12931); assay: Inhibition of SRC (unknown origin) assessed as remaining activity at 1 uM by Kinome scan method relative to control
[20] = target: Serine/threonine-protein kinase LATS2 (Homo sapiens) (UniProt Q9NRM7); assay: Inhibition of LATS2 (unknown origin) assessed as remaining activity at 1 uM by Kinome scan method relative to control
[21] = target: Mitogen-activated protein kinase kinase kinase 4 (Homo sapiens) (UniProt Q9Y6R4); assay: Inhibition of MAP3K4 (unknown origin) assessed as remaining activity at 1 uM by Kinome scan method relative to control
[22] = target: Proto-oncogene tyrosine-protein kinase receptor Ret (Homo sapiens) (UniProt P07949); assay: Inhibition of RET (unknown origin) assessed as remaining activity at 1 uM by Kinome scan method relative to control
Mus musculus [23] = assay: Protection against human hepatocyte transplanted FRG mouse assessed as increase in the ratio of BrdU+/FAH+ cells at 1 mg/kg, ip administrated once a daily for 28 days by H&E staining based immunohistochemical analysis; assay type: functional, organism-based; conditions: Liver, time 28.0 day

Sequence of Cyclin-dependent kinase 4 (Homo sapiens) (P11802 whole entry): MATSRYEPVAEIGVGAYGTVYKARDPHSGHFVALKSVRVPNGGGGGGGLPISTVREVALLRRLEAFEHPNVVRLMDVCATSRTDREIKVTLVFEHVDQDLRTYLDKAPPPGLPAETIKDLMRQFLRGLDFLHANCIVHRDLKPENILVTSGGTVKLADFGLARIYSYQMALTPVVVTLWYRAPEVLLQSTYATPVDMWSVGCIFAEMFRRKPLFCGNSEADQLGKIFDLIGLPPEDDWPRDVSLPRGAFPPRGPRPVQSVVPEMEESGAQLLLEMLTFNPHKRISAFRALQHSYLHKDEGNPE
Sequence of Vascular endothelial growth factor receptor 3 (Homo sapiens) (P35916 whole entry): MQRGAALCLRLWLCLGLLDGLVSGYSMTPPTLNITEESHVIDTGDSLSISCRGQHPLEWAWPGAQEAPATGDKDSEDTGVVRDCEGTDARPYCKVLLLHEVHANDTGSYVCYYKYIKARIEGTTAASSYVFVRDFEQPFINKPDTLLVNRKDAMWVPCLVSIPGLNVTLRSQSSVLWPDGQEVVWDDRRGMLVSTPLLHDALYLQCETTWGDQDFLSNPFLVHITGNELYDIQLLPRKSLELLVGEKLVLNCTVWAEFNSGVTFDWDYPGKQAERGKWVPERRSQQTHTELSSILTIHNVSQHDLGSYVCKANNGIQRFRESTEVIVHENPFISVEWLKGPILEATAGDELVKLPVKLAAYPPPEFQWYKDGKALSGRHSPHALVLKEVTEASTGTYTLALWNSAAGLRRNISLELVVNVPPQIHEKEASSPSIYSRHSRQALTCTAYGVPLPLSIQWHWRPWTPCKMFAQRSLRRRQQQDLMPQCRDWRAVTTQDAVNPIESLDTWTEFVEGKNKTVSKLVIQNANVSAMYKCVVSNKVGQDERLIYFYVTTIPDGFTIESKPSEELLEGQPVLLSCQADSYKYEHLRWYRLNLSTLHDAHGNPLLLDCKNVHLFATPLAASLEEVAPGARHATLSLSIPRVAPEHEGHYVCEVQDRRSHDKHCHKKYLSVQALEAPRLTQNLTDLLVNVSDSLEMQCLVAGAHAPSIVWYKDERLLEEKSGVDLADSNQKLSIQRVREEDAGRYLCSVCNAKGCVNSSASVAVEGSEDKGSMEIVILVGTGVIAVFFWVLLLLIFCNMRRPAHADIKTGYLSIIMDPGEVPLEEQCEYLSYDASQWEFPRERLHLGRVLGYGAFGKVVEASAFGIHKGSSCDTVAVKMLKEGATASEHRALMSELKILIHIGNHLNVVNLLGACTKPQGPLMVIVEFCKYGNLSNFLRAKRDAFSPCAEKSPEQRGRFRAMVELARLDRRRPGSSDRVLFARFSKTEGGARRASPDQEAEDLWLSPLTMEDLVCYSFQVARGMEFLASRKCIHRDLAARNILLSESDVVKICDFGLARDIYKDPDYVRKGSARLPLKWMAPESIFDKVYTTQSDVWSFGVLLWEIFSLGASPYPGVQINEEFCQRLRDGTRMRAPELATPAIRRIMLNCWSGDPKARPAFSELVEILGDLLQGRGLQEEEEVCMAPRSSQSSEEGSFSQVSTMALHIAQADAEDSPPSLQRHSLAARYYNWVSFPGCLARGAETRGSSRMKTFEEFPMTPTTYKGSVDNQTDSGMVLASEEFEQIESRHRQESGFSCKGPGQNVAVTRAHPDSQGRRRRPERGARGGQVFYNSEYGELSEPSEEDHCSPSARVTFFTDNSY
Sequence of Phosphatidylinositol 4,5-bisphosphate 3-kinase catalytic subunit gamma isoform (P48736 whole entry, looked up, canonical isoform): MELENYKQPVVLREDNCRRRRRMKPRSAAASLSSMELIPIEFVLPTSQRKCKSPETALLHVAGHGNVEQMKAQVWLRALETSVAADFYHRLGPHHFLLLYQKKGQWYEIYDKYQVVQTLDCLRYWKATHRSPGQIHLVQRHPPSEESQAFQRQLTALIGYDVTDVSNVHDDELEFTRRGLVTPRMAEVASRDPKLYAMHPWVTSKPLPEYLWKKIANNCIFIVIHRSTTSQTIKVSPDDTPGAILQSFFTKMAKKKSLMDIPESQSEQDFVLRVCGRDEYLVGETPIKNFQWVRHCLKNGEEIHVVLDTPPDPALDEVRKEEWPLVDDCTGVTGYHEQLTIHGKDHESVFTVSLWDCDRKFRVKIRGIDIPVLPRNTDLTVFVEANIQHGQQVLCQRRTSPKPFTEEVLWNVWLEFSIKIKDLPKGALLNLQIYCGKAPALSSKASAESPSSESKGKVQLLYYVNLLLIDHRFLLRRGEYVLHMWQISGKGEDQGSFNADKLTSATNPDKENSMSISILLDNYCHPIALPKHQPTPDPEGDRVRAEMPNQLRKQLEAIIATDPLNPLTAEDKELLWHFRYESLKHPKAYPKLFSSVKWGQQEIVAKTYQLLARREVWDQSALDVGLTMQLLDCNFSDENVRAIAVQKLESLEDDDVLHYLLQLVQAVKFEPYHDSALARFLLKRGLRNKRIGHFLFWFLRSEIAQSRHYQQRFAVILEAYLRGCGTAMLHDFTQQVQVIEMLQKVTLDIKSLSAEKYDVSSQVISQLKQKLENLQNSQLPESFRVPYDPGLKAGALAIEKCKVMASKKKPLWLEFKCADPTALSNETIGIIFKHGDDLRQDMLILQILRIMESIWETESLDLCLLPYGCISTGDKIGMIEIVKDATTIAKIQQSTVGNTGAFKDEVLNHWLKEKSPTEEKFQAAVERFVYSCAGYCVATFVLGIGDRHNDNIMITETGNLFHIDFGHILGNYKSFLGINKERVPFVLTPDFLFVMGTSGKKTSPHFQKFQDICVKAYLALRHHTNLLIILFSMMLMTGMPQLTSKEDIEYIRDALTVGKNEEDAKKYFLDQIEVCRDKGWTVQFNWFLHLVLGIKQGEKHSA
Sequence of Non-receptor tyrosine-protein kinase TYK2 (P29597 whole entry, the tested form may be a part): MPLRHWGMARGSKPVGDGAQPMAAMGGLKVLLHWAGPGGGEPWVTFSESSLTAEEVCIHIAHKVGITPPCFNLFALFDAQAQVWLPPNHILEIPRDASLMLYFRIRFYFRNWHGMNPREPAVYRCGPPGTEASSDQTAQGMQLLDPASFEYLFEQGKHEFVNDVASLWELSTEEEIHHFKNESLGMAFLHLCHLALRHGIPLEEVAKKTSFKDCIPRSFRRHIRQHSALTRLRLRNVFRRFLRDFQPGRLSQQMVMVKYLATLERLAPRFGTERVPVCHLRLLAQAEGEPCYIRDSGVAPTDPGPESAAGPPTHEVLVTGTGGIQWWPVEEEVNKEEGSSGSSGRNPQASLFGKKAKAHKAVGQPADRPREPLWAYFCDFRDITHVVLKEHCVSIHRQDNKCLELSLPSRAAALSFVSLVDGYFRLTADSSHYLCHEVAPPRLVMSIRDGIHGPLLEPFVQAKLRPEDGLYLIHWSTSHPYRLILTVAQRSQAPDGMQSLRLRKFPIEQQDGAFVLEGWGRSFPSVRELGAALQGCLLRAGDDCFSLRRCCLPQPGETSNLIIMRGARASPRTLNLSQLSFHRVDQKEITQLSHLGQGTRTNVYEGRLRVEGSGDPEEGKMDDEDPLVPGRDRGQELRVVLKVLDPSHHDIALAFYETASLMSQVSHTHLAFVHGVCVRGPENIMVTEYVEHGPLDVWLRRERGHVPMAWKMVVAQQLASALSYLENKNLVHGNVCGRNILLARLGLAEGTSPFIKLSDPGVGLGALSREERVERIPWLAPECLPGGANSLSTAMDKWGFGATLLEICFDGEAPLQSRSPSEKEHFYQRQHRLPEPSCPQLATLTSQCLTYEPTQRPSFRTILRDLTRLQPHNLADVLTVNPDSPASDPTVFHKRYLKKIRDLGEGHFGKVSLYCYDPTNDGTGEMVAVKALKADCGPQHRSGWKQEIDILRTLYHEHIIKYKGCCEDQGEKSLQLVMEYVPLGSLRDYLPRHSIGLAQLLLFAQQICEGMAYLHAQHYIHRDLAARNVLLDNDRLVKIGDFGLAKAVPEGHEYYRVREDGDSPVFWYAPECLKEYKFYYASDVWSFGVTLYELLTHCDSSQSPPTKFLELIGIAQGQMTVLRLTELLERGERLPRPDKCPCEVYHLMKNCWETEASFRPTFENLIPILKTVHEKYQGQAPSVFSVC
Sequence of Proto-oncogene tyrosine-protein kinase receptor Ret (Homo sapiens) (P07949 whole entry): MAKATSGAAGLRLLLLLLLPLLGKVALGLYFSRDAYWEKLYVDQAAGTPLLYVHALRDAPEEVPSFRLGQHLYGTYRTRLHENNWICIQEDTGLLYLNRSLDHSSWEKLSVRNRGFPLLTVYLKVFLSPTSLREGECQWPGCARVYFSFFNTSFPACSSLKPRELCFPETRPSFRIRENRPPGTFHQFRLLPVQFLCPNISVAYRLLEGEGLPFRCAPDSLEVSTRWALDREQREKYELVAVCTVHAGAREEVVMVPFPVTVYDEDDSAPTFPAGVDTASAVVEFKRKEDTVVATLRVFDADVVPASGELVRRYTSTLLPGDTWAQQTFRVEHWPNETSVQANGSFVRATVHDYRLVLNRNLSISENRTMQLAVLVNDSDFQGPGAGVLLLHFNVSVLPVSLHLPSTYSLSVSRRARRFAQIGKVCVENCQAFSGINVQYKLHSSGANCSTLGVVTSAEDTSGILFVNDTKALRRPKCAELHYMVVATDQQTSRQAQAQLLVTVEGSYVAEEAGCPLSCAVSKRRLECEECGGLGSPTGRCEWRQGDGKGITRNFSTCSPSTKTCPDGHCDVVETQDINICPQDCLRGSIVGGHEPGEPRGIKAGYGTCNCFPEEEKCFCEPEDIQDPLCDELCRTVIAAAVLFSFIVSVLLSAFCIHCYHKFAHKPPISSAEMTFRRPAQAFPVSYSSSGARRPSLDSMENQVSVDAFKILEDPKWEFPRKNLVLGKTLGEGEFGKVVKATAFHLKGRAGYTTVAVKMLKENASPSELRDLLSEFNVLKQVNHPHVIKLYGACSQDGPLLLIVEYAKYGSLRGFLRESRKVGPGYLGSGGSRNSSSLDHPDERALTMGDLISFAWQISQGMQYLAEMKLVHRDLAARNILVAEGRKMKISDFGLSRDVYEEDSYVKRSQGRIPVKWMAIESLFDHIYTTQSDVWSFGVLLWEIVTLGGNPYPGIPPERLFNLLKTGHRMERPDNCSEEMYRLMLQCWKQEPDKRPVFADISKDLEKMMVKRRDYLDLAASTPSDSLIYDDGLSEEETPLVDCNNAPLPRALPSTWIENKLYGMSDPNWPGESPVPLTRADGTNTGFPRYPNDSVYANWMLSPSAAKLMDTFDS

Q: For `CN1C(=O)c2sccc2N(C)c2nc(Nc3ccc(S(N)(=O)=O)cc3)ncc21`, which inhibition (Mus musculus [1]) is on record?
A: The inhibition was “Active”.

Q: And the Activity [2]?
A: Its Activity is 67%.

Q: And the Activity [3]?
A: Its Activity is 100%.

Q: What about the Activity [4] of the same compound?
A: The Activity was 100%.

Q: What about the Activity (HepG2) of the same compound?
A: The Activity was 4.04%.

Q: And the Kd [5]?
A: The Kd was 34 nM.

Q: What about the Activity [6] of the same compound?
A: Its Activity is 2.6%.

Q: What about the Activity [7] of the same compound?
A: Its Activity is 0.15%.

Q: And the Activity [8]?
A: The Activity was 94%.

Q: What about the Activity (Mus musculus [9]) of the same compound?
A: Its Activity is “Active”.

Q: What about the Activity [10] of the same compound?
A: Its Activity is 71%.

Q: And the Activity [11]?
A: Its Activity is 86%.

Q: And the half-life [12]?
A: Its half-life is 311 min.

Q: And the Activity [13]?
A: The Activity was 95%.

Q: What about the Activity [14] of the same compound?
A: The Activity was 100%.

Q: And the Activity [15]?
A: The Activity was 56%.

Q: And the Activity [16]?
A: The Activity was 49%.

Q: What about the Activity [17] of the same compound?
A: The Activity was 100%.

Q: And the IC50 [18]?
A: The IC50 was 280 nM.

Q: What about the Activity [19] of the same compound?
A: The Activity was 100%.

Q: And the Activity [20]?
A: The Activity was 100%.

Q: And the Activity [21]?
A: Its Activity is 91%.

Q: And the Activity [22]?
A: Its Activity is 100%.

Q: And the Activity (Mus musculus [23])?
A: The Activity was “Active”.
